ChEMBL document CHEMBL4831507, “Development of FABP4/5 inhibitors with potential therapeutic effect on type 2 Diabetes Mellitus” (Eur J Med Chem, 2021)
pIC50, pKd: −log10 of the molar value. Active and inactive are the calls of the source. The calls are words filed in the database; no cut-off is given here.

Columns and labels:
[1] = test system: 3T3-L1; assay: Inhibition of FABP4 secretion in mouse 3T3-L1 cells assessed as reduction in FABP4 level in conditioned medium at 50 uM incubated for 24 hrs by immunoblotting analysis; type: functional, cell-based
Summary of the method: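 Mature 3T3-L1 adipocytes starved for 6 h in DMEM with 0.5% BSA, then treated with compound at […] for 24 h. Conditioned medium ultrafiltered; lysate and medium protein measured by BCA. FABP4 immunoblotted with GAPDH, ECL detection, densitometry. Three independent experiments.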

[2] = Clearance in ICR mouse at 3 mg/kg, po and 1 mg/kg, iv measured for 24 hrs by LC-MS/MS analysis; type: ADME, organism-based; details: in vivo
Summary of the method: (§1)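 Male ICR mice, 20-25 g, three per group. Oral dose 3 mg/kg in PBS with 5% DMSO and 0.5% HPMC; iv dose 1 mg/kg in DMSO/EtOH/PEG300/NaCl (5/5/40/50). Blood sampled at 0.25, 0.5, 1, 2, 4, 8 and 24 h. Plasma drug measured by LC-MS/MS. Mean ± SEM, n = 3.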

[3] = target: T1, Fatty acid-binding protein, adipocyte (Homo sapiens, UniProt P15090); assay: Displacement of 1,8-ANS from FABP4 (unknown origin) incubated for 3 mins by fluorescence based analysis
Summary of the method: (§2)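 1,8-ANS displacement using purified recombinant FABP3, FABP4 or FABP5. Compound incubated with protein and 1,8-ANS in phosphate buffer for 3 min at room temperature. Fluorescence read at ex 370/em 470 nm. IC50 by nonlinear regression, mean ± SD of three independent experiments.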
Target sequence in this assay (P15090 whole entry): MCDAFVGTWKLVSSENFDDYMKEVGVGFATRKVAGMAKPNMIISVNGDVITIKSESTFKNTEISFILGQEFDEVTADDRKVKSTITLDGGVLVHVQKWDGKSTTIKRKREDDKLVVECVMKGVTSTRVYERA

[4] = test system: Mus musculus; assay: Reduction in FABP4 level in serum of C57BL/KsJ-db/db mouse at 50 mg/kg, po administered for 8 weeks; type: functional, organism-based
Summary of the method: (§3)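 Male db/db mice, 6 weeks old, 10 per group, dosed 50 mg/kg by gavage daily for 8 weeks; vehicle 0.5% CMC-Na. Lean littermates received vehicle. Body weight recorded twice weekly; 6-h fasting tail glucose by glucometer weekly. OGTT on day 45: overnight fast, glucose 0.5 g/kg by gavage. ITT on day 51: 6-h fast, insulin 0.85 IU/kg ip. Glucose AUC calculated. Final serum taken after 6-h fast; HDL-C, LDL-C, TG, TCH and FABP4 measured by kits. Liver Akt and p-Akt(Ser473) by western blot.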

[5] = test system: Mus musculus; assay: Improvement in lipid homeostasis in C57BL/KsJ-db/db mouse assessed as effect on triglyceride level in serum at 50 mg/kg, po administered for 8 weeks; type: functional, organism-based; summary of the method: as §3
[6] = test system: THP-1; assay: Cytotoxicity against human THP-1 cells assessed as reduction in cell viability at 50 uM incubated for 24 hrs by CCK8 assay; type: cell-based; details: thp-1, 24 h
[7] = Oral bioavailability in ICR mouse at 3 mg/kg measured for 24 hrs by LC-MS/MS analysis; type: ADME, organism-based; details: in vivo; summary of the method: as §1
[8] = test system: Mus musculus; assay: Antidiabetic activity in C57BL/KsJ-db/db mouse assessed as improvement in insulin resistance at 50 mg/kg, po administered for 51 days by insulin tolerance test; type: functional, organism-based; details: time 51.0 day; summary of the method: as §3
[9] = AUC in ICR mouse at 3 mg/kg, po measured for 24 hrs by LC-MS/MS analysis; type: ADME, organism-based; parameters: dose 3 mg/kg, time 24 hrs; details: in vivo; summary of the method: as §1
[10] = test system: Mus musculus; assay: Antidiabetic activity in C57BL/KsJ-db/db mouse assessed as improvement in glucose metabolism at 50 mg/kg, po administered for 45 days by oral glucose tolerance test; type: functional, organism-based; details: time 45.0 day; summary of the method: as §3
[11] = Half life in ICR mouse at 1 mg/kg, iv measured for 24 hrs by LC-MS/MS analysis; type: ADME, organism-based; details: in vivo; summary of the method: as §1
[12] = target: T1, Fatty acid-binding protein, adipocyte; assay: Binding affinity to FABP4 (unknown origin) by microscale thermophoresis analysis
Target sequence in this assay (P15090 whole entry): as above

[13] = Cmax in ICR mouse at 3 mg/kg, po and 1 mg/kg, iv measured for 24 hrs by LC-MS/MS analysis; type: ADME, organism-based; parameters: time 24 hrs, dose 3 mg/kg; details: in vivo; summary of the method: as §1
[14] = Half life in ICR mouse at 3 mg/kg, po measured for 24 hrs by LC-MS/MS analysis; type: ADME, organism-based; details: in vivo; summary of the method: as §1
[15] = test system: Mus musculus; assay: In vivo activation of […] signaling in C57BL/KsJ-db/db mouse assessed as increase in Akt phosphorylation at Ser473 in liver at 50 mg/kg, po administered for 8 weeks by western blot analysis; type: functional, organism-based; summary of the method: as §3
[16] = test system: Mus musculus; assay: Improvement in lipid homeostasis in C57BL/KsJ-db/db mouse assessed as increase in high density cholesterol level in serum at 50 mg/kg, po administered for 8 weeks; type: functional, organism-based; summary of the method: as §3
[17] = Toxicity in C57BL/KsJ-db/db mouse assessed as effect on body weight at 50 mg/kg, po administered for 8 weeks; type: organism-based; details: in vivo, 1344 h; summary of the method: as §3
[18] = target: Fatty acid-binding protein, heart (Homo sapiens, UniProt P05413); assay: Displacement of 1,8-ANS from FABP3 (unknown origin) incubated for 3 mins by fluorescence based analysis; summary of the method: as §2
[19] = test system: Mus musculus; assay: Improvement in lipid homeostasis in C57BL/KsJ-db/db mouse assessed as reduction in low density cholesterol level in serum at 50 mg/kg, po administered for 8 weeks; type: functional, organism-based; summary of the method: as §3
[20] = test system: Mus musculus; assay: Antidiabetic activity in C57BL/KsJ-db/db mouse assessed as reduction in fasting blood glucose level at 50 mg/kg, po administered for 7 weeks; type: functional; details: 1176 h; summary of the method: as §3
[21] = AUC in ICR mouse at 1 mg/kg, iv measured for 24 hrs by LC-MS/MS analysis; type: ADME, organism-based; parameters: dose 1 mg/kg, time 24 hrs; details: in vivo; summary of the method: as §1
[22] = test system: THP-1; assay: Antiinflammatory activity against LPS-induced human THP-1 cells assessed as inhibition of MCP-1 gene expression at 25 uM incubated for 18 hrs followed by LPS-stimulation and measured after 6 hrs by qRT-PCR analysis; type: functional, cell-based; details: time 24.0 hrs
Summary of the method: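 THP-1 cells (1 per 48-well, 3*10⁵) differentiated with 100 nM PMA for 24 h, then washed with PBS. Compound at […] or 0.1% DMSO for 18 h, then 100 ng/ml LPS for 6 h. RNA extracted with TRIzol. MCP-1 mRNA by RT-qPCR, 2^-ΔΔCT method.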

[23] = test system: Mus musculus; assay: Improvement in lipid homeostasis in C57BL/KsJ-db/db mouse assessed as effect on total cholesterol level in serum at 50 mg/kg, po administered for 8 weeks; type: functional, organism-based; summary of the method: as §3
[24] = target: T1, Fatty acid-binding protein, adipocyte; assay: Displacement of 1,8-ANS from FABP4 (unknown origin) at 25 uM incubated for 3 mins by fluorescence based analysis relative to control
Summary of the method: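 Single-concentration percent inhibition in the 1,8-ANS displacement assay with FABP4. Compound incubated with protein and probe in phosphate buffer for 3 min at room temperature; fluorescence read at ex 370/em 470 nm.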
Target sequence in this assay (P15090 2-132 limits assumed): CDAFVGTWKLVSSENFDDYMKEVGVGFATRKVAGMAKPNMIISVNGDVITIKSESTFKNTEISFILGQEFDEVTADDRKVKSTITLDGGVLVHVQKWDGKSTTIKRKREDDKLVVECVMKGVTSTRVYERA

[25] = test system: 3T3-L1; assay: Anti-lipolytic activity in mouse 3T3-L1 cells assessed as inhibition of forskolin-stimulated glycerol release at 80 uM preincubated for 24 hrs followed by forskolin stimulation for 1 hr; type: functional, cell-based; details: time 25.0 hrs
[26] = Metabolic stability in mouse liver microsomes assessed as half life at 0.1 uM preincubated for 10 mins followed by NADPH addition and measured for 60 mins by LC-MS/MS analysis; type: ADME, Microsome; details: time 70 min
Summary of the method: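 Mouse liver microsomes 0.33 mg/mL in 0.1 M Tris pH 7.4 with 5 mM MgCl₂, 0.01% DMSO and 0.005% BSA. Compound final […]. Preincubated 10 min at 37 °C; reaction started with 1 mM NADPH. Samples at 0, 7, 17, 30 and 60 min quenched with cold methanol, then analysed by LC-MS/MS.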

[27] = test system: 3T3-L1; assay: Cytotoxicity against mouse 3T3-L1 cells assessed as reduction in cell viability at 100 uM incubated for 24 hrs by CCK8 assay; type: cell-based; details: 3t3-l1, 24 h
[28] = target: T2, Fatty acid-binding protein 5 (Homo sapiens, UniProt Q01469); assay: Binding affinity to FABP5 (unknown origin) by microscale thermophoresis analysis
[29] = species: Homo sapiens; assay: Selectivity ratio of IC50 for FABP3 (unknown origin) to IC50 for FABP4 (unknown origin); summary of the method: as §2
[30] = target: T2, Fatty acid-binding protein 5; assay: Displacement of 1,8-ANS from FABP5 (unknown origin) incubated for 3 mins by fluorescence based analysis
[31] = species: Homo sapiens; assay: Selectivity ratio of IC50 for FABP3 (unknown origin) to IC50 for FABP5 (unknown origin); summary of the method: as §2

Sequence of Fatty acid-binding protein, heart (P05413 whole entry): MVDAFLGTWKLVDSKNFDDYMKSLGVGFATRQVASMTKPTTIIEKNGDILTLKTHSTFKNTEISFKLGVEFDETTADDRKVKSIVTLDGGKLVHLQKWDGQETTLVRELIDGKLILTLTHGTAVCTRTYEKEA
T2 sequence (Q01469 whole entry): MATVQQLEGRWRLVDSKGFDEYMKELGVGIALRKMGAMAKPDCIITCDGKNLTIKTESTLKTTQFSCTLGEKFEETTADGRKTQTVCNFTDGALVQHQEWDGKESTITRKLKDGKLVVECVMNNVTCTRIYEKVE

## O=C(O)c1cc(NS(=O)(=O)c2ccc(-c3ccc(F)cc3Cl)c3ccccc23)ccc1F
[1]
  inhibition: Active
[2]
  clearance: 8.73 mL/min/kg
[3]
  pIC50: 5.33
[4]
  inhibition: Active
[5]
  Activity: inactive
[6]
  Activity: Non-Toxic
[7]
  bioavailability: 18.4%
[8]
  Activity: Active
[9]
  AUC at 24 h: 1090 ng·h/mL
[10]
  Activity: Active
[11]
  half-life: 2.88 h
[12]
  pKd: 4.96
[13]
  Cmax: 782 ng/mL
[14]
  half-life: 1.36 h
[15]
  Activity: Active
[16]
  Activity: Active
[17]
  Activity: Non-Toxic
[18]
  pIC50: 3.98
[19]
  Activity: Active
[20]
  inhibition in vivo at 50 mg/kg: 32.4%
[21]
  AUC at 24 h: 1980 ng·h/mL
[22]
  Activity: Active
[23]
  Activity: inactive
[24]
  inhibition: 86%
[25]
  Activity: Active
[26]
  half-life at 0.1 µM: 1.52 h
[27]
  Activity: Non-Toxic

## COc1c(-c2ccc(F)cc2C)cc(S(=O)(=O)Nc2ccc(F)c(CC(=O)O)c2)c2ccccc12
[1]
  inhibition: Active
[2]
  clearance: 8.56 mL/min/kg
[3]
  pIC50: 5.42
[4]
  inhibition: Active
[28]
  pKd: 4.85
[5]
  Activity: inactive
[6]
  Activity: Non-Toxic
[7]
  bioavailability: 29.9%
[8]
  Activity: Active
[9]
  AUC at 24 h: 1740 ng·h/mL
[10]
  Activity: Active
[11]
  half-life: 1.78 h
[12]
  pKd: 5.50
[13]
  Cmax: 478 ng/mL
[14]
  half-life: 6.04 h
[29]
  Ratio IC50: 22.3
[15]
  Activity: Active
[16]
  Activity: Active
[17]
  Activity: Non-Toxic
[18]
  pIC50: 4.07
[20]
  inhibition in vivo at 50 mg/kg: 28.1%
[21]
  AUC at 24 h: 1940 ng·h/mL
[22]
  Activity: Active
[23]
  Activity: inactive
[30]
  pIC50: 5.24
[24]
  inhibition: 94%
[25]
  Activity: Active
[26]
  half-life at 0.1 µM: 1.47 h
[31]
  Ratio IC50: 14.7
[27]
  Activity: Non-Toxic
